Measurements taken from paper PMC5715471 (ACS chemical neuroscience, 2017).
Read-outs that look alike come from different tables or passages of the source.

Key:
[1] = tested on: mouse spared nerve injury (SNI) model; test: Mechanical sensitivity; type: in vivo; details: for time after IT injection at which efficacy was seen (onset) / time through which antipain effect persisted: IT 10 μg; for effect on SNI-induced mechanical hypersensitivity: single IT injection, 10 μg, vs vehicle
Procedure, shortened: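 Male C57Bl6/J mice with SNI (peroneal and tibial sciatic branches cut, sural spared), confirmed hypersensitive 2 weeks post-surgery and screened 21–60 days after SNI. Single intrathecal 10 μg in 5 μL saline (DMSO <5%, vehicle DMSO-matched). Blinded hindpaw von Frey, modified up–down, at set times. n = 4–11. Mean ± SEM; two-way ANOVA with Bonferroni. Repeat injections ≥14 days apart.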

[2] = tested on: SK-N-SH neuroblastoma cells; details: cited from earlier work
[3] = in vivo; cited from earlier work
[4] = tested on: mouse spared nerve injury (SNI) model; test: Mechanical sensitivity; type: in vivo; details: IV 100 mg/kg
Procedure, shortened: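 Male C57Bl6/J SNI mice, hindpaw mechanical hypersensitivity confirmed 2 weeks post-surgery. Tail-vein IV injection in 100 μL sterile saline (DMSO stock diluted; vehicle DMSO-matched): test compound 10 mg/kg, gabapentin 100 mg/kg, or vehicle, n = 6 each. Blinded von Frey testing (modified up–down) at set time points. Mean ± SEM; two-way ANOVA with Bonferroni post hoc.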

σ2R/Tmem97 = biological target: T1, σ2R/Tmem97 (Rattus norvegicus, UniProt Q5U3Y7); test: Sigma 2 receptor competition binding with [3H]-ditolylguanidine; details: σ2R from rat PC12 cells
T1 sequence (Q5U3Y7 1-176): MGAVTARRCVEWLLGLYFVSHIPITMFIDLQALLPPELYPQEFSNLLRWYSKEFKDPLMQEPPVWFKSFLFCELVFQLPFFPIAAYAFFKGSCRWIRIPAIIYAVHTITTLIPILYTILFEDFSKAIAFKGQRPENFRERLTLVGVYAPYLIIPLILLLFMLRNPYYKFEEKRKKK

[5] = Blood brain barrier crossing; type: in vivo; details: no data or reference given

SMILES	time after IT injection at which efficacy was seen (onset) [1]	time through which antipain effect persisted [1]	effect on SNI-induced mechanical hypersensitivity [1]	affinity at σ2R/Tmem97 (in words) (σ2R/Tmem97)	also measured
CN1CCC2CC1c1cc(N3CCOCC3)ccc12 (racemic) [JWG-1014, (±)-2-Methyl-2,3,4,5-tetrahydro-1H-1,5-methanobenzo[c]-azepin-8-yl)morpholine]	48 h	120 h	significantly different from vehicle		
CN1CCN(c2ccc3c(c2)[C@H]2C[C@@H]3CCN2C(=O)OCc2ccccc2)CC1 [SAS-0132]					effect of co-administration on antinociceptive action of UKH-1114 ([1]; SAS-0132 10 μg IT given at the same time as UKH-1114 10 μg): completely blocked the effect seen with UKH-1114 given alone; effect of pretreatment on DKR-1051-induced Ca2+ transient ([2]; SK-N-SH neuroblastoma cells pretreated with SAS-0132): attenuated; blood brain barrier crossing [3]: cross the blood brain barrier
Fc1ccc(-n2cc(CCCCN3CCC4(CC3)OCc3ccccc34)c3ccccc32)cc1 [Siramesine, reference compound]			small inhibitory effect on mechanical hypersensitivity that was significant at 24 and 48 h		
NCC1(CC(=O)O)CCCCC1 [Gabapentin, reference compound]					effect on SNI-induced mechanical hypersensitivity ([4]; 1 and 3 h after injection): completely reversed mechanical hypersensitivity; mechanical hypersensitivity state ([4]; 24 h after injection): fully mechanically hypersensitive again
c1ccc(CCN2CCC3CC2c2ccccc23)cc1 (racemic) [JSS-1027, (±)-2-Phenethyl-2,3,4,5-tetrahydro-1H-1,5-methanobenzo[c]-azepine]	48 h	120 h	significantly different from vehicle	low nM range	
Clc1ccc2c(c1)C1CC2CCCN1CC1CCCCC1 (racemic) [MFG-1046, (±)-9-Chloro-2-(cyclohexylmethyl)-1,2,3,4,5,6-hexahydro-1,6-methanobenzo[c]azocine]	24 h	72 h	significantly different from vehicle	low nM range	
FC(F)(F)c1ccc(-c2ccc3c(c2)C2CC3CCCN2C2CCCC2)cc1 (racemic) [DKR-1051, (±)-2-Cyclopentyl-9-(4-(trifluoromethyl)phenyl)-1,2,3,4,5,6-hexa-hydro-1,6-methanobenzo[c]azocine]			significant antimechanical hypersensitivity effects at either 24 or 48 h	high affinity	time of peak relief of mechanical hypersensitivity after dosing ([1]; IT): 48 h; effect on intracellular Ca2+ ([2]; SK-N-SH neuroblastoma cells): induces a rapid Ca^2+ transient; blood brain barrier crossing [5]: cross the blood brain barrier
